HKDC1 inh: inhibitors of human hexokinase HKDC1; Q2TB90; recombinant HKDC1, G6PDH/diaphorase resazurin coupled fluorescence; inhibition, % at 20 µM; actives 0.16% (n = 340,000);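 active = inhibition above about 35% when tested at 20 µM, limit read from the data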
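Material – in-house recombinant HK5 (HKDC1) enzyme · Quantity – HKDC1 at 5 µg/mL · Buffer or medium – pH 8.0 Tris buffer with 10 mM MgCl2 · Reagent – glucose with 1 mM ATP · Dosing – single 20 µM dose · Times – reaction time 90 min, room temperature, protected from light · Technique – resorufin fluorescence at 613 nm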
A3A deaminase: blocks human APOBEC3A ssDNA deamination | P31941 | recombinant A3A, FAM/TAMRA ssDNA deamination fluorescence | inhibition, % at 20 µM | actives 0.41% (n = 330,000) | AID 493011;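 active = at least 40% inhibition at 20 µM here, with at most 30% in a related deaminase screen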
iPSC survival up: hiPSC single-cell survival enhancement. survival enhancement, % at 20 µM. ATPlite luminescence; 100% = ROCK inhibitor wells, 0% = DMSO. actives 0.044% (n = 360,000); in the data active = survival enhancement above about 18%;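 note: cells exposed to compounds for 16 hours before the ATP read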
APOBEC3G inh: APOBEC3G (human) deaminase inhibition | recombinant A3G, ssDNA deamination FAM/TAMRA fluorescence | inhibition, % at 20 µM | actives 0.28% (n = 330,000) | AID 493012;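 active = inhibition of at least 40% at 20 µM, with no more than 30% in the related APOBEC3A deaminase screen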
PfGluPho inh: PfG6PD (Plasmodium falciparum) enzyme inhibition | AID 504690 | PfGluPho enzyme, NADPH resazurin-diaphorase fluorescence | inhibition, % at 20 µM | actives 0.78% (n = 350,000);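 active = inhibition reaching at least a set limit at 20 µM in the primary screen, cut at about 59% in these data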
APOBEC3A confirm: APOBEC3A (human) deaminase inhibition, confirmed | shares compounds with A3A deaminase | recombinant A3A, ssDNA deaminase UDG fluorescence assay | inhibition, % at 20 µM | actives 63% (n = 1,400) | AID 493151;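 active = inhibition reaching a set limit, 80% of the first screen's cutoff, at 20 µM in any replicate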
UDG A3A counter: inhibits UDG, flagging false APOBEC3A inhibitors; shares compounds with A3A deaminase; UDG counterscreen, FAM/TAMRA uracil oligo fluorescence; inhibition, % at 20 µM; AID 504714; 1,000 tested, under 10 active; call rule not given here
Of the large screens only hits and unclear results are named; the others gave an inactive call (follow-up assays come after a bar, where shown). Most compounds without a hit are left out; they make up all but 1.4% or so of the library.

O=C(O/N=C1/CCCc2occc21)c1ccc(Cl)cc1Cl	none
O=C(NCc1ccc2c(c1)OCO2)c1cc2ncc(Br)cn2n1	A3A deaminase 93 | APOBEC3A confirm 83 | UDG A3A counter inactive
CN(CC1CCCN(CCc2ccccc2F)C1)C(=O)c1cc2ccccc2o1 (stereo not drawn)	none (no result: HKDC1 inh, A3A deaminase, APOBEC3G inh)
CN(C)CCCNc1c2ccccc2nc2ccccc12	A3A deaminase 54 | APOBEC3A confirm 54 | UDG A3A counter inactive
CC(C)(C)C1CCC(OC(=O)C[N+]2(C)CCCC2)CC1 (stereo not drawn)	A3A deaminase 46.6 | APOBEC3A confirm 79.0 | UDG A3A counter inactive
O=C(NCc1cccc(F)c1)C1CCC(=O)N(CC2CCCCC2)C1 (stereo not drawn)	none
COc1nc(-c2ccccc2)nc(C)c1CC(=O)O	none
CCn1c(C)cc(/C=C2\NC(=O)N(CC(=O)Nc3ccc(F)cc3)C2=O)c1C	A3A deaminase 66 | APOBEC3A confirm 74 | UDG A3A counter inactive
O=C1CCc2cc(S(=O)(=O)Nc3ccccc3F)ccc2N1	A3A deaminase 99 | APOBEC3A confirm inactive
CCN1CCN(c2ccc(S(=O)(=O)N3CCCCC3)cc2NC(=O)c2cccc(C)c2[N+](=O)[O-])CC1	none
O=C(CN1C(=O)c2cccnc2Oc2ccc(Cl)cc21)NC1CCCCC1	none
Cc1ccc2c(c1C)NC(=O)C2(O)CC(=O)c1ccc2c(c1)OCO2 (stereo not drawn)	none
Cc1ccc(SC(C)C(=O)NCc2ccncc2)cc1 (stereo not drawn)	A3A deaminase 50 | APOBEC3A confirm inactive
On1ccccc1=S	PfGluPho inh 75 (no result: A3A deaminase, APOBEC3G inh)
CCOc1ccc(/C=N/NC(=O)Cc2csc(Nc3cccc(C(F)(F)F)c3)n2)c(OCC)c1	none
COc1cc(CNC[C@H]2O[C@@H](n3cc(C)c(=O)[nH]c3=O)C[C@@H]2O)ccc1OCc1cccc(Cl)c1	none (no result: HKDC1 inh, A3A deaminase, APOBEC3G inh)
CCOc1ccc(NC(=O)c2cc(C3CC3)nc3c2cnn3C(C)C)cc1OC	A3A deaminase 51 | APOBEC3A confirm inactive
CCOc1ccc(S(=O)(=O)Nc2cccc(C(=O)N3CCN(c4ccc(OC)cc4)CC3)c2)cc1	iPSC survival up 21
CC(C)CC1CCCCC1OC(=O)C[N+]1(C)CCCCC1 (stereo not drawn)	A3A deaminase 81.4 | APOBEC3A confirm 74.7 | UDG A3A counter inactive
COc1ccc(NC(=O)C2CCCC2)cc1S(=O)(=O)N1CCOCC1	none
O=C(Cn1ccccc1=S)c1ccc(Cl)c(Cl)c1	none
Cc1nn(C(C)C)c(C)c1CN1CCC(C(=O)Nc2cccc(-c3cccc(F)c3)c2)CC1	none
COc1ccc2c(c1)N(C)/C(=C/c1cccc[n+]1C)S2	A3A deaminase 57 | APOBEC3A confirm 88 | UDG A3A counter inactive
CC1(C)Cc2ccccc2C(Nn2cnnc2)=N1	none
COc1cc(/C=C(\C#N)C(N)=O)ccc1OCc1c(C)no[n+]1[O-]	none
Cc1nc(SCC(=O)N2CCN(c3ccccn3)CC2)c(C#N)c(C)c1C	none
O=C(N/N=C\C=C\c1ccc2c(c1)OCO2)c1cccnc1	A3A deaminase 45 | APOBEC3A confirm inactive | UDG A3A counter inactive
CCOC(=O)c1ccc2c(c1)n(CC)c(C)[n+]2CC	A3A deaminase 73 | APOBEC3A confirm 69 | UDG A3A counter inactive
Cc1cc(C)n(CCCN2C(=O)c3cccc4cccc(c34)C2=O)n1	none
Cc1ccc(C(=O)OCC(=O)N(CCc2ccccc2)Cc2ccccc2)cc1S(=O)(=O)N1CCOCC1	none
CC12CCC(C[N+](C)(C)C1)C2(C)C (stereo not drawn)	A3A deaminase 65.1 | APOBEC3A confirm 68.8 | UDG A3A counter inactive
CN1CCN(C(=O)C[C@@H]2C[C@H]3c4cc(NC(=O)c5cccnc5)ccc4O[C@H]3[C@H](CO)O2)CC1	none (no result: HKDC1 inh, A3A deaminase, APOBEC3G inh)
Cc1cc(C)c2c(=O)[nH]c(SCC(=O)c3ccc(C)c(C)c3)nc2n1	none
CCNC(=O)N1c2ccc(OCC)cc2C(C)=CC1(C)C	none
COc1ccccc1N1CCN(C2CCCN(C(=O)CCc3ccccn3)C2)CC1 (stereo not drawn)	none

Screening results deposited in PubChem by Sanford-Burnham Center for Chemical Genomics.
